# pKi: −log10 of the molar value.
# What was measured:
# [1] = target: T1, Multidrug resistance-associated protein 1 (Homo sapiens, UniProt P33527); assay: Inhibition of MRP1-mediated E2-17betaG transport in human MRP1 expressing HEK293 cells at 7 uM during 5 mins; type: ADME, cell-based; details: hek293, 5 min
# How it was run: (§1)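 Inside-out membrane vesicles from HEK293 cells transduced with MRP baculovirus (5 mM butyrate at 24 h, harvested day 3). Reaction: 7.5 µg vesicles in TS buffer pH 7.4 with 4 mM ATP, 10 mM MgCl2 and [3H]E2-17βG, 37°C for 5 min. E2-17βG was 0.16 µM (MRP1), 20 µM (MRP2) or 0.12 µM (MRP4). Uptake was read by rapid filtration and scintillation counting. ATP-dependent uptake was taken as ATP minus AMP values, with drug-free uptake set at 100%. Nominal 10 or 100 µM antagonist; actual concentration measured by LC-MS/MS. Three independent experiments.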
# [2] = target: T2, ATP-binding cassette sub-family C member 4 (Homo sapiens, UniProt O15439); assay: Inhibition of MRP4-mediated E2-17betaG transport in human MRP4 expressing HEK293 cells at 7 uM during 5 mins; type: ADME, cell-based; details: hek293, 5 min; how it was run: as §1
# T2 sequence (O15439 whole entry): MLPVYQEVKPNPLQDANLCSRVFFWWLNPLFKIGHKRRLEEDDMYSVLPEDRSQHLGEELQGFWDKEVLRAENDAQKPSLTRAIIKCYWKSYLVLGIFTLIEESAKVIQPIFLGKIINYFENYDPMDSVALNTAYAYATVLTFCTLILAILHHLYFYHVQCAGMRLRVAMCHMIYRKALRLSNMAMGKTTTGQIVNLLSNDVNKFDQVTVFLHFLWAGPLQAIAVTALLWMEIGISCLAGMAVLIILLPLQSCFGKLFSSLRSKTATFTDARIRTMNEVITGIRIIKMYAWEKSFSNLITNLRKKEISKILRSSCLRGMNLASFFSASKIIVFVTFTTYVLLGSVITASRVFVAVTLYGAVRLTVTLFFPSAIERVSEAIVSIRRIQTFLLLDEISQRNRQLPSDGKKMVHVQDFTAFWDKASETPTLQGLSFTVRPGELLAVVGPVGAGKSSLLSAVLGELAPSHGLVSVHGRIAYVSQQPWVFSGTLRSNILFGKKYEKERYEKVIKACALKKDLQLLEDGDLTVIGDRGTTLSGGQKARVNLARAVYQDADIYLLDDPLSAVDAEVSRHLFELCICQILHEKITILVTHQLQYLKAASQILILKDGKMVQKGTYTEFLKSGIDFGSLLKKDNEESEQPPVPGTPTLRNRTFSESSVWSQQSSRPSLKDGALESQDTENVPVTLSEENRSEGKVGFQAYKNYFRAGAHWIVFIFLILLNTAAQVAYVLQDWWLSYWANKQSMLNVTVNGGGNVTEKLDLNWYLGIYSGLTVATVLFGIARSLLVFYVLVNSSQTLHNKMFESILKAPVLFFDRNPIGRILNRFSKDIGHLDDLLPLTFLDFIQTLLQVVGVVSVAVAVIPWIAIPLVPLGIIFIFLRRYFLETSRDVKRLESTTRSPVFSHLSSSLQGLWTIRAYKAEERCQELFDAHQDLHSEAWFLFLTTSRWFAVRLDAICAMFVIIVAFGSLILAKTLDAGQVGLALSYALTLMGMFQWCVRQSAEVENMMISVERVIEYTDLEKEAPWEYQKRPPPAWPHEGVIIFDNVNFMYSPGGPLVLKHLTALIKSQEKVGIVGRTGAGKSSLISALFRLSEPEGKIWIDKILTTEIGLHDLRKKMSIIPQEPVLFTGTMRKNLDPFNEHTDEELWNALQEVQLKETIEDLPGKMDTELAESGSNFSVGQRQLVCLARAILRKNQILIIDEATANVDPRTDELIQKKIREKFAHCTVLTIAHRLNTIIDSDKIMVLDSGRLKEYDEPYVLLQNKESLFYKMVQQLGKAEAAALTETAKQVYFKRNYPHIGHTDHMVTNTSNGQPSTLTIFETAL
# [3] = target: T3, ATP-binding cassette sub-family C member 2 (Homo sapiens, UniProt Q92887); assay: Induction of MRP2-mediated E2-17betaG transport in human MRP2 expressing HEK293 cells at 7 uM during 5 mins; type: ADME, cell-based; details: hek293, 5 min; how it was run: as §1
# T3 sequence (Q92887 whole entry): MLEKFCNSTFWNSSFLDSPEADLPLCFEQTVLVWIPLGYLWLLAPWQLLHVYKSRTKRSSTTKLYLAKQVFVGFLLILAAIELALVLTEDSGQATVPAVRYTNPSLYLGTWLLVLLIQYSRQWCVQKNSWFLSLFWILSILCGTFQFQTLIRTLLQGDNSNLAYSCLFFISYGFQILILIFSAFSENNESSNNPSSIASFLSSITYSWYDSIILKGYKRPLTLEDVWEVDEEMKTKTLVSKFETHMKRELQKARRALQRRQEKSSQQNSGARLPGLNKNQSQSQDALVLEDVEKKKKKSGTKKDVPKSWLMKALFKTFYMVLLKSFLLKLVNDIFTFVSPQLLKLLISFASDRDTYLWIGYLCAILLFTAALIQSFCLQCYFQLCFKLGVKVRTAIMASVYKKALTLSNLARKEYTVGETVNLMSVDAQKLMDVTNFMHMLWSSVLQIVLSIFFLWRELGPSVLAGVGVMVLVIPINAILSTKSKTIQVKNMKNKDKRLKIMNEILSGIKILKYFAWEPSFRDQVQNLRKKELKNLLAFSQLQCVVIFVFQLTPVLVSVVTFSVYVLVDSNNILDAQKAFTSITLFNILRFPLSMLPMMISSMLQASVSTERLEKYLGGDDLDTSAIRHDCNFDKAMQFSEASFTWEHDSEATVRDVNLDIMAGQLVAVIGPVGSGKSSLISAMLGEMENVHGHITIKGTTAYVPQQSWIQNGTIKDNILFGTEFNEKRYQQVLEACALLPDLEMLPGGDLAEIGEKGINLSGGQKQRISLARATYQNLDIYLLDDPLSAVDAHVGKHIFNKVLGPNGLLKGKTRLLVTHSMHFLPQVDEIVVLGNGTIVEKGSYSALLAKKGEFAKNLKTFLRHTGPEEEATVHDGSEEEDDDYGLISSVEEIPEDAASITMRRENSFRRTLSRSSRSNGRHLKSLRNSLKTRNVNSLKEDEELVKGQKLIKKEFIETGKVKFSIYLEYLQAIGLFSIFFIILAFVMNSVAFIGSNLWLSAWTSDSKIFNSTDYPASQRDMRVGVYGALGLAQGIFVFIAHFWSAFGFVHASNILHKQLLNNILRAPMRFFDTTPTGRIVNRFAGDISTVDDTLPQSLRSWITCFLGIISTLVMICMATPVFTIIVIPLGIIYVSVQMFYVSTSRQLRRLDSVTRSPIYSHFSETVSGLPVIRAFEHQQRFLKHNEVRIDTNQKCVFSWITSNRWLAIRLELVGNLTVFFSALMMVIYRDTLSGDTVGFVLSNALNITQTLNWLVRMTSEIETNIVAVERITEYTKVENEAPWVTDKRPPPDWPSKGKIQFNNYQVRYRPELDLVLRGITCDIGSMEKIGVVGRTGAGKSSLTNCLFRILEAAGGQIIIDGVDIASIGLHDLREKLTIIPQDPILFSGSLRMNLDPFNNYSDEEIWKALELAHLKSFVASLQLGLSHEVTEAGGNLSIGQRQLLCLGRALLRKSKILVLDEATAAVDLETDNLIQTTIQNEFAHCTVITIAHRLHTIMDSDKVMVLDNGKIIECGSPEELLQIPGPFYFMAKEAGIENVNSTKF
# [4] = system: Rattus norvegicus; assay: Attenuation of CP55940-induced hypotension in iv dosed rat; type: functional
# How it was run: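 Male normotensive anaesthetized Wistar rats; antagonist given i.v. at several doses (n=2 per dose) 10 min before CP55,940 0.1 mg/kg i.v. Hypotension develops within 1 min; lowest blood pressure taken as the hypotensive effect. ED50 is the dose inhibiting the CP55,940 hypotensive effect by 50%, calculated from the linear part of the percentage dose-response curve.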
# [5] = Retention time of the compound by LC-MS/MS method; type: physicochemical
# How it was run: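 Reaction mix without radiolabel, AMP condition, with 7.5 μg eYFP vesicles. Supernatant after 16,000–20,000g spin diluted in 50% acetonitrile/0.1% TFA. Gradient of 0.1% TFA water/acetonitrile, 50→90% B over 5 min. Electrospray triple quadrupole. Duplicates, at least three experiments.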
# [6] = target: T1, Multidrug resistance-associated protein 1; assay: (§2) Inhibition of MRP1-mediated E2-17betaG transport in human MRP1 expressing HEK293 cells at 12 uM during 5 mins; type: ADME, cell-based; details: hek293, 5 min, 12 µM
# How it was run: (§3)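 Inside-out membrane vesicles from MRP1-baculovirus-transduced HEK293 cells. 7.5 μg vesicles in TS buffer, 4 mM ATP, 10 mM MgCl2, 0.16 μM [3H]E2-17βG, 5 min at 37°C. Stopped on ice, then rapid filtration and scintillation counting. ATP minus AMP uptake taken as net. Nominal 10 or 100 μM antagonist, actual levels by LC-MS/MS. Expressed as % of untreated. Three independent experiments.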
# [7] = target: T3, ATP-binding cassette sub-family C member 2; assay: Induction of MRP2-mediated E2-17betaG transport in human MRP2 expressing HEK293 cells at 12 uM during 5 mins; type: ADME, cell-based; details: hek293, 5 min
# How it was run: (§4)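 Inside-out membrane vesicles from HEK293 cells transduced with MRP2 baculovirus (sodium butyrate 5 mM added at 24 h, harvested day 3). 7.5 μg vesicles in TS buffer (pH 7.4) with 4 mM ATP, 10 mM MgCl2, 20 μM [3H]E2-17βG, 5 min at 37°C. Rapid filtration and scintillation counting; AMP values subtracted. Nominal 10 and 100 μM antagonist, actual levels measured by LC-MS/MS. Untreated set at 100%. Three independent experiments.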
# [8] = target: T2, ATP-binding cassette sub-family C member 4; assay: (§5) Inhibition of MRP4-mediated E2-17betaG transport in human MRP4 expressing HEK293 cells at 12 uM during 5 mins; type: ADME, cell-based; details: hek293, 5 min, 12 µM
# How it was run: (§6)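 MRP4-expressing HEK293 inside-out vesicles (baculovirus transduction). 7.5 μg protein with 4 mM ATP, 10 mM MgCl2 in TS buffer and 0.12 μM [3H]E2-17βG, 5 min at 37°C. Filter-bound radioactivity counted; AMP control subtracted for ATP-dependent uptake. Nominal 10/100 μM antagonist, actual concentrations by LC-MS/MS. Percent of untreated, three independent experiments.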
# [9] = target: T2, ATP-binding cassette sub-family C member 4; assay: Inhibition of MRP4-mediated E2-17betaG transport in human MRP4 expressing HEK293 cells in presence of 0.1 to 1 uM E2-17betaG
# [10] = target: T3, ATP-binding cassette sub-family C member 2; assay: Induction of MRP2-mediated E2-17betaG transport in human MRP2 expressing HEK293 cells at 1 to 3 uM during 5 mins; type: ADME, cell-based; details: hek293, 5 min; how it was run: as §4
# [11] = target: ATP-binding cassette sub-family C member 3 (Homo sapiens, UniProt O15438); assay: Inhibition of MRP3-mediated E2-17betaG transport in human MRP3 expressing HEK293 cells in presence of 15 uM E2-17betaG; type: ADME, cell-based
# ATP-binding cassette sub-family C member 3, sequence (O15438 whole entry): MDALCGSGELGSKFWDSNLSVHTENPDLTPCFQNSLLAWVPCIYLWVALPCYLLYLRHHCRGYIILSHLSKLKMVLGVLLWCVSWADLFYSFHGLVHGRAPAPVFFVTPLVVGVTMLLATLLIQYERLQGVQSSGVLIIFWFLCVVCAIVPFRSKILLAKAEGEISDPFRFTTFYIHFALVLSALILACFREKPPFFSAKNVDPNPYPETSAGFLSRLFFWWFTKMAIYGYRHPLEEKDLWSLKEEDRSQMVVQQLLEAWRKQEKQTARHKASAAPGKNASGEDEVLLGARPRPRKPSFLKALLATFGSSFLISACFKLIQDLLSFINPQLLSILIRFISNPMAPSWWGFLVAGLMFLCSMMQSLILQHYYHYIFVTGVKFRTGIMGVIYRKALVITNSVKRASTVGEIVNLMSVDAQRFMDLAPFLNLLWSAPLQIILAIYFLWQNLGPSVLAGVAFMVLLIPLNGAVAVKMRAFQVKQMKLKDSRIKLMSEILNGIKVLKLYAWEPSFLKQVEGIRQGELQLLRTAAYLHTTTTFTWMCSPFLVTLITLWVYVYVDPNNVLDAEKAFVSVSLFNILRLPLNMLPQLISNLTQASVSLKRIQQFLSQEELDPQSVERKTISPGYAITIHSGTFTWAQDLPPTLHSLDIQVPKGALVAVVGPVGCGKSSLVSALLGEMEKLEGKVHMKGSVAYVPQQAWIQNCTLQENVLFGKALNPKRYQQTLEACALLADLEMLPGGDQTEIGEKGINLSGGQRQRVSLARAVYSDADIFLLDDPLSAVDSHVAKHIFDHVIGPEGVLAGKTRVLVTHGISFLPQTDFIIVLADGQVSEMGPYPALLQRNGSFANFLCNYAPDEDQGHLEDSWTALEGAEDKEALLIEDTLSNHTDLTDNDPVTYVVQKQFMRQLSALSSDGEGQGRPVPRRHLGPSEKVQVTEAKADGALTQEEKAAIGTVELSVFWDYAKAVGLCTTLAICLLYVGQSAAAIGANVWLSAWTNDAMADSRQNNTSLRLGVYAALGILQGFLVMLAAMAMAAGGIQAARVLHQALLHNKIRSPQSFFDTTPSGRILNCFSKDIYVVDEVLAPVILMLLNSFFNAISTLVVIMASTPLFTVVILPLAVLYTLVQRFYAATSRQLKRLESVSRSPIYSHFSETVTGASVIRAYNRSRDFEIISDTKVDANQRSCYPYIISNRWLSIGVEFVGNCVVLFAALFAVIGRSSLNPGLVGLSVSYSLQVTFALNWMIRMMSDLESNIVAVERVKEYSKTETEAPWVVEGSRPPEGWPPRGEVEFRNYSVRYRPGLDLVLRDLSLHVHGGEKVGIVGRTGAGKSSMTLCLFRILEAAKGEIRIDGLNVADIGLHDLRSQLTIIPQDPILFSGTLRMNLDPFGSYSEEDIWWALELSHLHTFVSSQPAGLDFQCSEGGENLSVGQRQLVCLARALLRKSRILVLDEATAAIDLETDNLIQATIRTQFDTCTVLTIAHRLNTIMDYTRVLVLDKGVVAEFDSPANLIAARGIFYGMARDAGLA
# How it was run: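 Vesicles from MRP3-transduced HEK293 cells. 7.5 μg in TS buffer with 4 mM ATP and 10 mM MgCl2, substrate [3H]E2-17βG at 15 μM, with antagonists at high concentrations. Incubated at 37°C, filtered and counted. ATP-dependent uptake calculated by AMP subtraction.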
# [12] = target: T2, ATP-binding cassette sub-family C member 4; assay: Noncompetitive inhibition of MRP4-mediated E2-17betaG transport in human MRP4 expressing HEK293 cells by Dixon plot; type: ADME, cell-based
# [13] = target: T2, ATP-binding cassette sub-family C member 4; assay: Inhibition of MRP4-mediated E2-17betaG transport in human MRP4 expressing HEK293 cells at 1 to 3 uM during 5 mins; type: ADME, cell-based; details: hek293, 5 min; how it was run: as §6
# [14] = target: T3, ATP-binding cassette sub-family C member 2; assay: Induction of MRP2-mediated E2-17betaG transport in human MRP2 expressing HEK293 cells at 0.7 to 1.3 uM during 5 mins; type: ADME, cell-based; details: hek293, 5 min; how it was run: as §4
# [15] = target: T1, Multidrug resistance-associated protein 1; assay: Inhibition of MRP1-mediated E2-17betaG transport in human MRP1 expressing HEK293 cells at 1 to 3 uM during 5 mins; type: ADME, cell-based; details: hek293, 5 min; how it was run: as §3
# [16] = target: MRP1 (ABCC1) (Homo sapiens, UniProt P33527); assay: as §2; type: ADME, cell-based; details: probe E2-17betaG; how it was run: as §3
# MRP1 (ABCC1), sequence (P33527 whole entry): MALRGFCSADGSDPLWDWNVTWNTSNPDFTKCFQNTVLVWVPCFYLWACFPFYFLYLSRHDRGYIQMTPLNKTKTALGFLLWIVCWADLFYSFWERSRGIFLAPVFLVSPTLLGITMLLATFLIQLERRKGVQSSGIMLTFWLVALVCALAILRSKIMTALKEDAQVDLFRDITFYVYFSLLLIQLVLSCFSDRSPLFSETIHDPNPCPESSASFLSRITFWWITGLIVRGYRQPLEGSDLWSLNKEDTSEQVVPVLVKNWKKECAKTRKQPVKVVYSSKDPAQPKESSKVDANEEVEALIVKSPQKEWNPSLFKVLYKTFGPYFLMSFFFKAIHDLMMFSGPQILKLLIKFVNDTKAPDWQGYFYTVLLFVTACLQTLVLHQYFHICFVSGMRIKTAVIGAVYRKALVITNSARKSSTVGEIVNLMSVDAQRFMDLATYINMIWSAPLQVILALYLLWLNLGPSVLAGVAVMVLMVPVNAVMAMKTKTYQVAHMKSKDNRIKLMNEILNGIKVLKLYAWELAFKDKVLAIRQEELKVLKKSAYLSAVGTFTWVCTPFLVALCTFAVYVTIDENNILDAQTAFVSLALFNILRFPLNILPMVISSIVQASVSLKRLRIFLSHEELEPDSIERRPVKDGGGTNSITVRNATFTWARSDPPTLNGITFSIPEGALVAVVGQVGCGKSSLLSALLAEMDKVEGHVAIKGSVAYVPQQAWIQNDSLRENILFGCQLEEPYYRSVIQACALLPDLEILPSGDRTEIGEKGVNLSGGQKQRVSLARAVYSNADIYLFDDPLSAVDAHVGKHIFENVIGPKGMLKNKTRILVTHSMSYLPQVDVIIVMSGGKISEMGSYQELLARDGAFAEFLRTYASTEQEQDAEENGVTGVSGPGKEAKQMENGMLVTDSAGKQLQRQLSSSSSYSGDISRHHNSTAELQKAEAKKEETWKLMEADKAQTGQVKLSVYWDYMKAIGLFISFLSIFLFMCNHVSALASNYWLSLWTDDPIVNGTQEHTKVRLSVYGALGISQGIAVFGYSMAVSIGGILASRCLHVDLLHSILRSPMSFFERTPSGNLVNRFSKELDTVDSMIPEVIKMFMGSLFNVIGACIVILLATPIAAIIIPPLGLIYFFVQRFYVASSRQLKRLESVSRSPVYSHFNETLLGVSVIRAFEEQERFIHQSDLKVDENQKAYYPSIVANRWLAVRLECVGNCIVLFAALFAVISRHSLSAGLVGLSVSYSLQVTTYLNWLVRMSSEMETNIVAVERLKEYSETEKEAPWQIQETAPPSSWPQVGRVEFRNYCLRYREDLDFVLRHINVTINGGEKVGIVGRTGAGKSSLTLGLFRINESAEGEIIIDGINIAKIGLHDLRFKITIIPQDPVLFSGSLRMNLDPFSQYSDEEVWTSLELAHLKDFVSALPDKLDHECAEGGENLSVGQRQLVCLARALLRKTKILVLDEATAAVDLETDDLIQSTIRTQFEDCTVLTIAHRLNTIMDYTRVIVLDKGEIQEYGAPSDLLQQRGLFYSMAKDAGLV
# [17] = target: T1, Multidrug resistance-associated protein 1; assay: Inhibition of MRP1-mediated E2-17betaG transport in human MRP1 expressing HEK293 cells in presence of 0.16 to 5 uM E2-17betaG
# [18] = target: T4, MRP4 (ABCC4) (Homo sapiens, UniProt O15439); assay: as §5; type: ADME, cell-based; details: probe E2-17betaG; how it was run: as §6
# T4 sequence (O15439 whole entry): T2 sequence (O15439 whole entry)
# [19] = target: T3, ATP-binding cassette sub-family C member 2; assay: Induction of MRP2-mediated E2-17betaG transport in human MRP2 expressing HEK293 cells at 33 uM during 5 mins; type: ADME, cell-based; details: hek293, 5 min; how it was run: as §1
# [20] = target: T1, Multidrug resistance-associated protein 1; assay: Inhibition of MRP1-mediated E2-17betaG transport in human MRP1 expressing HEK293 cells at 33 uM during 5 min; type: ADME, cell-based; details: hek293, 5 min; how it was run: as §1
# [21] = target: T2, ATP-binding cassette sub-family C member 4; assay: Inhibition of MRP4-mediated E2-17betaG transport in human MRP4 expressing HEK293 cells at 33 uM during 5 mins; type: ADME, cell-based; details: hek293, 5 min; how it was run: as §1
# [22] = target: T3, ATP-binding cassette sub-family C member 2; assay: Induction of MRP2-mediated E2-17betaG transport in human MRP2 expressing HEK293 cells at 4 uM during 5 mins; type: ADME, cell-based; details: hek293, 5 min; how it was run: as §4
# [23] = Cmax in male human subjects; type: ADME, organism-based; details: in vivo
# [24] = target: T4, MRP4 (ABCC4); assay: Inhibition of MRP4-mediated E2-17betaG transport in human MRP4 expressing HEK293 cells at 4 uM during 5 mins; type: ADME, cell-based; details: probe E2-17betaG; how it was run: as §6
# T1 sequence (P33527 whole entry): as above
inhibition (INH) [9],inhibition (INH) [11],SMILES,ED50 [4],Retention_time [5],Activity [10],inhibition (INH) [13],Activity [14],inhibition (INH) [15],other results
,,CCN(CC)S(=O)(=O)NC(=NC)N1CC(c2ccccc2)C(c2ccc(Cl)cc2)=N1 (configuration not stated),0.2 mg/kg,4.2 min,,,,,inhibition (INH) [1]: Not Active; inhibition (INH) [2]: Active; Activity [3]: 543%
,,CN=C(NS(=O)(=O)N1CCCC1)N1CC(c2ccccc2)C(c2ccc(Cl)cc2)=N1 (configuration not stated),0.7 mg/kg,3.5 min,,,,,inhibition (INH) [6]: Active; Activity [7]: 543%; inhibition (INH) [8]: Active
,,CNC(=NS(=O)(=O)N1CCCCCCC1)N1CC(c2ccccc2)C(c2ccc(Cl)cc2)=N1 (configuration not stated),,5.4 min,349%,Not Active,256%,Not Active,
Active,Active,CCN(C)S(=O)(=O)NC(=NC)N1CC(c2ccccc2)C(c2ccc(Cl)cc2)=N1 (configuration not stated),,3.8 min,,,,,"pKi [12]: 5.15; inhibition at 5 min, 12 µM [16]: -34%; Activity [7]: 543%; inhibition (INH) [17]: Active; inhibition at 5 min, 12 µM [18]: -72%"
,,C/N=C(\NS(=O)(=O)N(C)C(C)C)N1CC(c2ccccc2)C(c2ccc(Cl)cc2)=N1 (configuration not stated),,4.2 min,,,,,inhibition (INH) [1]: Active; inhibition (INH) [2]: Active; Activity [3]: 543%
,,C/N=C(\NS(=O)(=O)N(C)C)N1CC(c2ccccc2)C(c2ccc(Cl)cc2)=N1 (configuration not stated),> 0.3 mg/kg,3.2 min,,,,,Activity [19]: 543%; inhibition (INH) [20]: Active; inhibition (INH) [21]: Active
,,C/N=C(\NS(=O)(=O)N1CCSCC1)N1CC(c2ccccc2)C(c2ccc(Cl)cc2)=N1 (configuration not stated),,4 min,349%,Not Active,256%,Not Active,
,,CN=C(NS(=O)(=O)N1CCS(=O)(=O)CC1)N1CC(c2ccccc2)C(c2ccc(Cl)cc2)=N1 (configuration not stated),,2.6 min,Not Active,Not Active,,Not Active,
Active,Active,Cc1c(C(=O)NN2CCCCC2)nn(-c2ccc(Cl)cc2Cl)c1-c1ccc(Cl)cc1 [RIMONABANT],,3.2 min,,,,,"pKi [12]: 5.40; Activity [22]: 513%; Cmax [23]: 400 nM; inhibition at 5 min, 4 µM [24]: -58%"

SMILES,inhibition (INH) [9],inhibition (INH) [11],ED50 [4],Retention_time [5],Activity [10],inhibition (INH) [13],Activity [14],inhibition (INH) [15],other results
CN/C(=N\S(=O)(=O)N1CCCCCC1)N1CC(c2ccccc2)C(c2ccc(Cl)cc2)=N1 (configuration not stated),Active,Active,0.1 mg/kg,4.8 min,349%,Not Active,256%,Not Active,"inhibition (INH) ([12]; human, hek293): Active"
